Our source for the cytotoxicity values is ChEMBL document CHEMBL4513216, “Probing the Open Global Health Chemical Diversity Library for Multistage-Active Starting Points for Next-Generation Antimalarials” (ACS Infect Dis, 2020).

Each structure is given as a SMILES string.

The series in a line: Toxicity liver stage against HepG2, at 10uM. Particulars: human, HepG2-A16-CD81EGFP cells; read-out: INHIBITION
In kind it is cell-based. Further details: test concentration 10 uM, cell line HepG2-A16-CD81EGFP. The procedure, abridged: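 Uninfected HepG2-A16-CD81EGFP cells, 3 × 10^3 per well, 1536-well, plated on prespotted compound at 10 μM final, parasite-free screening media added to match infected plates; puromycin 10 μM positive, DMSO 0.5% negative; run in parallel with 48 h PbLuc assay at 37 °C, 5% CO2; viability by CellTiter-Glo luminescence, normalized to controls.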
On to `Cn1ncc2c1CCCN(C(=O)C1CCC1)C2`, for which the cytotoxicity at 10 µM was -3.15%.

Regarding `COc1ccc(-c2nnc([C@H]3CCN(CC(C)(C)C)C3)o2)cc1`, the cytotoxicity at 10 µM is -3.43%.

Take `CC(C)(C)C(=O)CN1Cc2ccccc2NCCC1=O`: the cytotoxicity at 10 µM was -3.19%.

As for `CC1CC(=O)c2cc(C(=O)N3CCc4ccccc4C3)c(=O)[nH]c2C1` (stereo not given), the cytotoxicity at 10 µM was -4.65%.

Regarding `CS(=O)(=O)N1CCCC12CCCN(C(=O)c1ccncc1)C2` (stereo not given), the cytotoxicity at 10 µM is -159%.

Consider `COc1ccccc1NC(=O)CSC1CCc2ccccc2NC1=O` (stereo not given), for which the cytotoxicity at 10 µM was determined as 20%.

Take `Fc1cccc(Cl)c1CNCc1ccccn1`: the cytotoxicity at 10 µM is -2.25%.

Take `CC(C)NC(=O)COc1ccc(-c2nc(C(C)C)no2)cc1`: the cytotoxicity at 10 µM turned out to be 5.67%.

As for `COc1cccc(OCCNS(=O)(=O)Cc2ccccc2)c1`, the cytotoxicity at 10 µM was -15.7%.

In the case of `Cc1onc(-c2ccncc2)c1C(=O)NC1CCCOC1` (stereo not given), the cytotoxicity at 10 µM stood at 4.51%.

As to `CN1CCC(c2nnc3n2CCN(S(=O)(=O)c2ccccc2Cl)C3)CC1`, the cytotoxicity at 10 µM was 2.58%.

Take `Cc1cc2c(c(=O)n1CCC(=O)O)C=CC(C)(C)O2`: the cytotoxicity at 10 µM turned out to be 10.8%.

Turning to `CC(Cn1cc(Cl)cn1)C(=O)Nc1ccc(CN2CCCCCC2)cc1` (stereo not given), the cytotoxicity at 10 µM amounted to 8.66%.

`Cc1nc(C2CCN2c2ncccn2)cc(N(C)C)n1` (stereo not given): the cytotoxicity at 10 µM was -4.8%.

For the compound `O=C(O)c1ccc(=O)n(CC(c2ccc(Cl)cc2)N2CCCCCC2)c1` (stereo not given), the cytotoxicity at 10 µM worked out at 1.12%.

Consider `Cc1cc(C(F)(F)F)n2nc(C3CCN(S(=O)(=O)N(C)C)CC3)cc2n1`, for which the cytotoxicity at 10 µM was -2.88%.

For `Oc1cc(C2CCCCN2Cc2ccsc2)nc(-c2ccncc2)n1` (stereo not given), the cytotoxicity at 10 µM amounted to 9.89%.

For `CCc1cc(C(=O)N[C@@H]2CC[C@@H](N3CCOCC3)[C@@H]2O)no1`, the cytotoxicity at 10 µM came out at 37.5%.

As for `COCCN(Cc1ccccn1)C(=O)CC1OCCc2ccccc21` (stereo not given), the cytotoxicity at 10 µM was -42.5%.

Turning to `CNC(=O)c1cccc(CCNC2CCSc3ccccc32)c1` (stereo not given), the cytotoxicity at 10 µM was determined as 3.42%.

For `COc1cc(Cl)c(CN2CCC(C(N)=O)C2)cc1Cl` (stereo not given), the cytotoxicity at 10 µM is -2.4%.

On to `O=C(NCCc1nncn1C1CC1)C1SCCc2sccc21` (stereo not given), for which the cytotoxicity at 10 µM was -1.6%.

For `Cc1cn2c(CN(C)C(=O)c3ncoc3C)c(C)nc2s1`, the cytotoxicity at 10 µM was -3.28%.

In the case of `CN(C)C(=O)CCNC(=O)c1cnc(-c2ccccc2)nc1`, the cytotoxicity at 10 µM came out at 4.87%.

Turning to `CCCc1nn(C2CCN(C(C)C)C2=O)c(=O)o1` (stereo not given), the cytotoxicity at 10 µM was -3.59%.

`Cn1c(CCCNc2nccnc2C#N)nc2ccccc21`: the cytotoxicity at 10 µM is -8.98%.

Take `COc1cccc(N2CCN(C(=O)C(O)c3ccccc3Cl)CC2=O)c1` (stereo not given): the cytotoxicity at 10 µM worked out at 3.25%.

As for `O=S1(=O)CCC(n2cc(C3=CCN(CCn4cccc4)CC3)cn2)C1` (stereo not given), the cytotoxicity at 10 µM is -8.5%.

For `CN(Cc1ccccc1CN1CCCC1)C(=O)c1c[nH]c(=O)[nH]1`, the cytotoxicity at 10 µM is -3.99%.

As for `CCc1nc(CN2CCCN(C(=O)c3cnc(C)cn3)CC2)cs1`, the cytotoxicity at 10 µM is -4.81%.

Regarding `COCc1nc(C(=O)NS(=O)(=O)c2ccc(C)s2)cs1`, the cytotoxicity at 10 µM was -4.61%.

In the case of `N#CC1(C(=O)NCCCNc2ccc(C(F)(F)F)cn2)CCCC1`, the cytotoxicity at 10 µM is -6.36%.

As for `Cc1nnc2n1CCN(Cc1ncc(-c3ccc(Cl)cc3)o1)C2`, the cytotoxicity at 10 µM was -17.7%.

Consider `Clc1snnc1CN1CCCCC1Cn1cncn1` (stereo not given), for which the cytotoxicity at 10 µM was -0.575%.

Regarding `CCCN1C(=O)CC2(CCCNC2)C1=O` (stereo not given), the cytotoxicity at 10 µM worked out at 4.1%.

Regarding `COc1cccc(Cn2c(C3CCNCC3)cc3cccnc32)c1`, the cytotoxicity at 10 µM turned out to be 0.115%.

For the compound `CN(C)C(=O)[C@@H]1CCO[C@@H]2CCN(Cc3ccc4c(c3)OCO4)C[C@@H]21`, the cytotoxicity at 10 µM is -3.76%.

Take `O=S(=O)(NCC1OCCc2cn(Cc3ccccn3)nc21)C1CC1` (stereo not given): the cytotoxicity at 10 µM was -143%.

As to `CS(=O)(=O)N1CCC2(CC1)CC(Oc1ccccn1)CO2` (stereo not given), the cytotoxicity at 10 µM is -150%.

For `CO[C@@H]1CN(Cc2scnc2C)[C@@H]2CCCO[C@@H]21`, the cytotoxicity at 10 µM is -6.34%.
